In ChEMBL document CHEMBL4043295, “Marbostat-100 Defines a New Class of Potent and Selective Antiinflammatory and Antirheumatic Histone Deacetylase 6 Inhibitors” (J Med Chem, 2018):
Calls of active or inactive are those of the source. The rule behind the calls is not given here.

Tests used:
[1] = Inhibition of class 1 HDAC in human MV4-11 cells assessed as induction of histone hyperacetylation at 50 nM to 10 uM after 24 hrs by Western blot method; assay type: cell-based; settings: 0.05 µM
Summary of the method: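 MV4-11 cells were exposed to the inhibitor, from 5 nM to 10 µM for 24 h or at 50 nM for 10 min to 48 h. Lysates were immunoblotted for acetylated tubulin, acetylated histone H3 and HDAC6. Acetyl-tubulin was quantified by densitometry normalised to HSP90. MS-275 at 5 µM for 24 h was the comparator. Blots are representative of at least two independent experiments.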

MV4-11 = assay: Cell cycle arrest in human MV4-11 cells at 50 nM to 1 uM after 24 hrs by propidium iodide staining-based flow cytometric method; assay type: functional
Summary of the method: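 Cells were stained with propidium iodide and analysed by flow cytometry for cell-cycle distribution and the subG1 fraction (fragmented DNA). Representative of at least two independent experiments.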

Jurkat = assay: Cell cycle arrest in human Jurkat cells at 5 to 1000 nM after 24 hrs by propidium iodide staining-based flow cytometric method; assay type: functional
Mus musculus [2] = assay: In vivo inhibition of HDAC6 in DBA/1J mouse assessed as induction of tubulin acetylation in liver at 0.6 mg […] by Western blot method; assay type: functional, organism-based
Mus musculus [3] = assay: Antiarthritic activity in DBA/1J mouse collagen-induced arthritis model assessed as reduction in paw thickness at 30 mg/kg, ip administered every morning for 1 week measured during compound dosing; assay type: functional, organism-based
Summary of the method: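 Collagen type II-induced arthritis in mice, treated at 30 mg/kg versus vehicle. Clinical arthritis score and paw swelling were followed over time from the start of treatment until the end of the experiment.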

Mus musculus [4] = assay: Antiarthritic activity in DBA/1J mouse collagen-induced arthritis model assessed as decrease in cellular invasion at 30 mg/kg, ip administered every morning for 12 to 14 days; assay type: functional, organism-based
Summary of the method: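 Collagen type II-induced arthritis in mice, treated at 30 mg/kg versus vehicle. Arthritic paws were assessed histologically for synovial inflammation, cellular invasion, cartilage degradation and bone erosion.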

Mus musculus [5] = assay: Antiarthritic activity in DBA/1J mouse collagen-induced arthritis model assessed as reduction of articular bone erosion in arthritic hind paw at 30 mg/kg, ip administered every morning for 12 to 14 days measured post last dose by microCT method relative to vehicle-treated control; assay type: functional, organism-based
Mus musculus [6] = assay: Toxicity in DBA/1J mouse collagen-induced arthritis model assessed as effect on red blood cell count at 30 mg/kg, ip administered every morning for 12 to 14 days measured post last dose relative to vehicle-treated control; assay type: organism-based; settings: in vivo

For `CN1C(=O)C2CN(Cc3c2c2ccccc2n3Cc2ccc(C(=O)NO)cc2)C1=O` (stereo not drawn), the “inhibition (INH)” value [1] was “Not Active”, the Activity (MV4-11) was “inactive” and the Activity (Jurkat) was “inactive”. For the same compound, the inhibition (Mus musculus [2]) was “Active”, the Activity (Mus musculus [3]) was “Active” and the Activity (Mus musculus [4]) was “Active”. For the same compound, the Activity (Mus musculus [5]) was “Active” and the Activity (Mus musculus [6]) was “Non-Toxic”.
